Here are results for 2 compounds from PMC7065716 (International Journal of Nanomedicine, 2020).

The subject of data set [1] is IL-6. As to the kind of experiment: CFA-induced RA in rats: serum IL-6. The data set is classed as in vivo, female Wister albino rats. Conditions: treated day 13-27, serum day 28, listed as oral DH. In short, it runs like this:
(§1)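 Arthritis induced as three 0.4 mL subcutaneous plantar CFA injections (days 1, 4, 7); treatments given days 13–27 as topical gel 1 g/day on 4 cm2 shaved dorsum or oral 10 mg/kg/day. Eight rats per group. Day 28, 24 h after last dose, retro-orbital blood under diethyl ether; serum separated at 3000 rpm for 30 min, stored −20°C, assayed by ELISA kit. One-way ANOVA with Tukey test.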

Data set [2] can be described thus: In vitro DH release. As to conditions: dialysis bag, pH 5.5, 37 °C. The data set is classed as physicochemical. In short, it runs like this: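 Formulation or free drug solution (3 mg drug equivalent) held in a cellophane dialysis bag (MWCO 12,000) wrapped on a cylinder. Bag placed in 30 mL PBS, pH 5.5, at 37 ± 0.5 °C, stirred 50 rpm. 3 mL sampled at 1, 2, 3, 5, 6, 7 and 8 h and replaced. UV read at 292 nm. Run in triplicate, mean ± SD, cumulative % released.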

Data set [3] has as its system CFA-induced RA in rats. As to the kind of experiment: CFA-induced RA in rats: radiographic analysis. The data set is classed as in vivo, female Wister albino rats. As to conditions: day 28.
The conditions of data set [4]: cited from earlier work.
Data set [5] concerns anti-cyclic citrullinated peptide antibody (anti-CCP). As to the kind of experiment: CFA-induced RA in rats: serum anti-CCP. The data set is classed as in vivo, female Wister albino rats. Conditions: treated day 13-27, serum day 28. The method, boiled down: as §1
Data set [6] relates to CFA-induced RA in rats. As to the kind of experiment: CFA-induced RA in rats: histopathology of knee joints, spleen and liver. As to conditions: H&E. The data set is classed as in vivo, female Wister albino rats. The method, boiled down: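 CFA (0.4 mL) injected subcutaneously into hind-limb plantar surface on days 1, 4 and 7 in female rats, 180–200 g, 8 per group. From day 13 to 27: topical gel 1 g/day on 4 cm2 shaved dorsum, oral 10 mg/kg/day, or reference oral drug 0.1 mg/kg/day. On day 28, under pentobarbitone 50 mg/kg i.p., three knee joints per group plus spleen and liver fixed in 10% formalin saline for 24 h, H&E-stained and read by pathologist.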

Data set [7] is described as follows: Pharmacokinetic analysis in rats. The data set is classed as in vivo. As to conditions: Wister albino, rat, plasma, 10 mg/kg. The method, boiled down:
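Rats (200–250 g, six per group) fasted 10 h, then dosed 10 mg/kg by oral gavage or as 1 g gel on 4 cm2 shaved dorsum. Retro-orbital blood (0.5 mL, heparinized) taken 0.25–24 h; plasma stored −20°C. Plasma spiked with internal standard, extracted with tert-butyl methyl ether, reconstituted in acetonitrile:0.1% formic acid (80:20), analysed by LC-MS/MS on C18. Non-compartmental analysis; AUC by trapezoidal rule.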

Data set [8] in a line: Ex vivo skin permeation. Format: in vitro ADME, rat. The method, boiled down:
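Franz cell, 5.0 cm2 permeation area, 100 mL distilled-water receiver. Shaved rat skin mounted stratum corneum up. Donor: vesicle formulation equivalent to 3 mg drug, or drug solution as control. Run at 37 ± 2 °C, 100 rpm, 24 h, sampling at 1–24 h with medium replaced. UV read at 292. Lag time from x-intercept of the linear portion of the cumulative µg/cm2-versus-time plot; Jss (µg/cm2/h) and Kp (cm/h) calculated.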

Data set [9] concerns cartilage oligomeric matrix protein (COMP). As to the kind of experiment: CFA-induced RA in rats: serum COMP. The data set is classed as in vivo, female Wister albino rats. Conditions: treated day 13-27, serum day 28. In short, it runs like this: as §1

Values joined by “and” are separate entries in the source; they are usually repeats but may differ in a detail not shown here. Equal values may be shown once. Where a name gives a salt, the structure may show the parent alone.

For `CN(C)[C@@H](CCOc1cccc2ccccc12)c1ccccc1` [DH, Dapoxetine hydrochloride], the “IL-6 (serum)” value in [1] was “no significant effect”. For the same compound, the “DH released in the first 3 h” value in [2] was “approximately 95%”. Also, the radiographic findings entry in data set [3] was “significant and comparable inhibition of soft tissues swelling”. Moreover, the elimination half-life in [4] is 1.31 h. The “Anti-CCP (serum)” value in data set [5] was 4.64 ± 0.15^a, b, c, d, e ng/mL. In addition, in [6], the knee joint histopathology entry is “rough cerrated articular surface”, the liver histopathology entry is “marked congestion of central veins” and the spleen histopathology result is recorded as “marked activation in the macrophage in the white pulb”. In [7] (oral), this compound had an AUC(0-inf) of 734 ng·h/mL and a Cmax of 198 ng/mL. In addition, in data set [7] (po), the AUC(0-inf) amounted to 734 ± 51.1 ng·h/mL, the AUC(0-t) amounted to 701 ± 25.8 ng·h/mL, the Cmax stood at 198 ± 16.4 ng/mL and the MRT was 5.74 ± 1.56 h. In data set [7] (po), the Tmax came to 1.5 ± 0.06 h and the half-life is 5.46 ± 2.87 h. Also, the Papp in [8] (rat) was 0.944 ×10⁻⁶ cm/s. In addition, the “Lag Time” value in data set [8] (rat skin, Franz cell) is on record as 91.10 ± 20.67 min. The “Y5: Q24, cumulative amount permeated/unit area in 24 h” value in [8] (rat skin, Franz cell, 37 °C, 24 h) was determined as 135.6±17.0 µg/cm2. For the same compound, the “Jss (drug flux, steady state)” value in data set [8] (rat skin, Franz cell, listed as DH solution) is 5.6±0.7 µg/cm2.h and 5.65± 0.71 µg/cm2.h. Moreover, the “COMP (serum)” value in data set [9] is 70.30 ± 5.73^a, b, c, d, e pg/mL.
Regarding `CN(Cc1cnc2nc(N)nc(N)c2n1)c1ccc(C(=O)N[C@@H](CCC(=O)O)C(=O)O)cc1` [MTX, methotrexate], the radiographic findings result in [3] is recorded as “almost normal soft tissue with disappearance of inflammatory signs”. Besides, in [5], the “Anti-CCP (serum)” value is listed as 4.00 ± 0.03^a, b, c ng/mL.
